Measured values taken from ChEMBL document CHEMBL1139369, “Discovery and structure-activity relationship of P1-P3 ketoamide derived macrocyclic inhibitors of hepatitis C virus NS3 protease” (J Med Chem, 2009).
The source made the active and inactive calls. No cut-off for these calls is given here.

Legend:
[1] = (§1) AUC (0 to 6 hrs) in rat at 10 mg/kg, po; type: ADME, organism-based, Plasma; design: time < 6 hr, dose 10 mg/kg, route oral; details: plasma
Method in brief: (§2)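 Rapid rat assay: oral dosing at 10 mg/kg in 0.4% HPMC. Blood drawn periodically and pooled; plasma AUC calculated over 0–6 h.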

Hepatitis C virus = experiment: Antiviral activity against HCV by genotype 1 replicon based cellular assay; type: functional, Hepacivirus hominis
[2] = Binding affinity to HCV NS3 protease; design: species or system Hepacivirus hominis
[3] = AUC (0 to 6 hrs) in rat at 5 mg/kg, po; type: ADME, organism-based; design: time < 6 hr, dose 5 mg/kg, route oral; details: plasma
Method in brief: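 Rapid rat plasma-level assay with oral dosing at 5 mg/kg in 0.4% HPMC; plasma exposure expressed as AUC.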

[4] = Ratio of Ki for human neutrophil elastase to Ki for HCV NS3 protease
Method in brief: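 Selectivity index: Ki* against human neutrophil elastase divided by Ki* against HCV NS3 protease, both from enzyme binding measurements.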

Rattus norvegicus = experiment: as §1; type: ADME, organism-based, Plasma; design: time < 6 hr, dose 10 mg/kg, route oral; details: in vivo, 6 h; method in brief: as §2

AUC(0-t) at 6 h [1]	EC90 (Hepatitis C virus)	Ki [2]	Compound	further results
0.84 µM·h	0.15 µM	0.007 µM	C=CCNC(=O)C(=O)[C@@H]1CCCCCCCCC[C@H](NC(=O)N[C@H](CN2Cc3sccc3S2(=O)=O)C(C)(C)C)C(=O)N2C[C@@H]3[C@H]([C@H]2C(=O)N1)C3(C)C	–
–	0.4 µM	0.037 µM	CC(C)(C)OC(=O)[C@@H](NC(=O)N[C@H]1CCCCCCCCCC[C@@H](C(=O)C(N)=O)NC(=O)[C@@H]2[C@H]3[C@@H](CN2C1=O)C3(C)C)C(C)(C)C	–
–	0.06 µM	0.013 µM	C=CCNC(=O)C(=O)[C@@H]1CCCCCCCCC[C@H](NC(=O)N[C@H](CN(C)S(=O)(=O)N(C)C)C(C)(C)C)C(=O)N2C[C@@H]3[C@H]([C@H]2C(=O)N1)C3(C)C	AUC(0-t) at 6 h [3]: 1.04 µM·h
–	1 µM	0.006 µM	CN(C)C(=O)[C@@H](NC(=O)CNC(=O)C(=O)[C@@H]1CCCCCCCCCC[C@H](NC(=O)NC(C)(C)C)C(=O)N2C[C@@H]3[C@H]([C@H]2C(=O)N1)C3(C)C)c1ccccc1	Ratio Ki [4]: 980
0.36 µM·h	0.055 µM	0.003 µM	C=CCNC(=O)C(=O)[C@@H]1CCCCCCCCC[C@H](NC(=O)N[C@H](CN(C)S(C)(=O)=O)C(C)(C)C)C(=O)N2C[C@@H]3[C@H]([C@H]2C(=O)N1)C3(C)C	–
1.5 µM·h	0.02 µM	0.002 µM	C=CCNC(=O)C(=O)[C@@H]1CCCCCCCCC[C@H](NC(=O)N[C@H](CN2CCC(C)(C)CC2=O)C(C)(C)C)C(=O)N2C[C@@H]3[C@H]([C@H]2C(=O)N1)C3(C)C	–
–	0.28 µM	0.006 µM	C=CCNC(=O)C(=O)[C@@H]1CCCCCCCCC[C@H](NC(=O)N[C@H](C(=O)C2CC2)C2CCCCC2)C(=O)N2C[C@@H]3[C@H]([C@H]2C(=O)N1)C3(C)C	Activity (Rattus norvegicus): Not Active
–	–	0.25 µM	C=CCCCC[C@H](NC(=O)[C@@H]1[C@H]2[C@@H](CN1C(=O)[C@H](CCCCC=C)NC(=O)OC(C)(C)C)C2(C)C)C(=O)C(N)=O	–
–	0.07 µM	0.002 µM	CN(C[C@@H](NC(=O)N[C@H]1CCCCCCCCC[C@@H](C(=O)C(N)=O)NC(=O)[C@@H]2[C@H]3[C@@H](CN2C1=O)C3(C)C)C(C)(C)C)S(=O)(=O)c1cccs1	–
–	2 µM	0.089 µM	CC(C)(C)OC(=O)N[C@H]1CCCCCCCCCC[C@@H](C(=O)C(=O)NCC(=O)NCc2ccccc2)NC(=O)[C@@H]2[C@H]3[C@@H](CN2C1=O)C3(C)C	–
–	1 µM	0.059 µM	CC(C)(C)NC(=O)N[C@H]1CCCCCCCCCC[C@@H](C(=O)C(N)=O)NC(=O)[C@H]2[C@H]3[C@@H](CN2C1=O)C3(C)C	–
0.84 µM·h	0.09 µM	0.007 µM	C=CCNC(=O)C(=O)[C@@H]1CCCCCCCCC[C@H](NC(=O)N[C@H](CN(C)S(=O)(=O)c2ccccn2)C(C)(C)C)C(=O)N2CC3C([C@H]2C(=O)N1)C3(C)C (single isomer, unassigned)	–
0.28 µM·h	0.03 µM	0.004 µM	C=CCNC(=O)C(=O)[C@@H]1CCCCCCCCC[C@H](NC(=O)N[C@H](CN2C(=O)CN(C)CC2=O)C(C)(C)C)C(=O)N2CC3C([C@H]2C(=O)N1)C3(C)C (single isomer, unassigned)	–
–	–	0.014 µM	CCCNC(=O)C(=O)[C@@H]1CCCCCCCCC[C@H](NC(=O)N[C@H](CN(C)S(=O)(=O)c2cccs2)C(C)(C)C)C(=O)N2CC3C([C@H]2C(=O)N1)C3(C)C (single isomer, unassigned)	–
–	0.6 µM	0.006 µM	CN(C)C(=O)[C@@H](NC(=O)CNC(=O)C(=O)[C@@H]1CCCCCCCCCC[C@H](NC(=O)OC(C)(C)C)C(=O)N2CC3C([C@H]2C(=O)N1)C3(C)C)c1ccccc1 (single isomer, unassigned)	Ratio Ki [4]: 780
0.4 µM·h	–	0.021 µM	CN(C[C@@H](NC(=O)N[C@H]1CCCCCCCCC[C@@H](C(=O)C(=O)NCC2CC2)NC(=O)[C@@H]2C3C(CN2C1=O)C3(C)C)C(C)(C)C)S(=O)(=O)c1cccs1 (single isomer, unassigned)	–
1.1 µM·h	0.02 µM	0.002 µM	C=CCNC(=O)C(=O)[C@@H]1CCCCCCCCC[C@H](NC(=O)N[C@H](CN2C(=O)CC(C)(C)CC2=O)C(C)(C)C)C(=O)N2CC3C([C@H]2C(=O)N1)C3(C)C (single isomer, unassigned)	–
–	0.3 µM	0.005 µM	CN(C)C(=O)[C@@H](NC(=O)CNC(=O)C(=O)[C@@H]1CCCC/C=C/CCCC[C@H](NC(=O)OC(C)(C)C)C(=O)N2CC3C([C@H]2C(=O)N1)C3(C)C)c1ccccc1 (single isomer, unassigned)	Ratio Ki [4]: 1400
1.2 µM·h	0.1 µM	0.016 µM	C=CCNC(=O)C(=O)[C@@H]1CCCCCCCCC[C@H](NC(=O)N[C@H](CN2C(=O)c3ccccc3C2=O)C(C)(C)C)C(=O)N2CC3C([C@H]2C(=O)N1)C3(C)C (single isomer, unassigned)	–
–	0.4 µM	0.036 µM	CC1(NC(=O)N[C@H]2CCCCCCCCCC[C@@H](C(=O)C(N)=O)NC(=O)[C@@H]3C4C(CN3C2=O)C4(C)C)CCCCC1 (single isomer, unassigned)	–
1.26 µM·h	–	0.005 µM	C=CCNC(=O)C(=O)[C@@H]1CCCCCCCCC[C@H](NC(=O)N[C@H](CN(C)S(=O)(=O)c2cccs2)C(C)(C)C)C(=O)N2CC3C([C@H]2C(=O)N1)C3(C)C (single isomer, unassigned)	–
–	0.48 µM	0.02 µM	C=CCNC(=O)C(=O)[C@@H]1CCCCCCCCC[C@H](NC(=O)N[C@H](C(=O)C2CC2)C(C)C)C(=O)N2CC3C([C@H]2C(=O)N1)C3(C)C (single isomer, unassigned)	Activity (Rattus norvegicus): Not Active
–	–	0.01 µM	CCNC(=O)C(=O)[C@@H]1CCCCCCCCC[C@H](NC(=O)N[C@H](CN(C)S(=O)(=O)c2cccs2)C(C)(C)C)C(=O)N2CC3C([C@H]2C(=O)N1)C3(C)C (single isomer, unassigned)	–
0.31 µM·h	0.015 µM	0.003 µM	C=CCNC(=O)C(=O)[C@@H]1CCCCCCCCC[C@H](NC(=O)N[C@H](CN2C(=O)C3CCC(C3)C2=O)C(C)(C)C)C(=O)N2CC3C([C@H]2C(=O)N1)C3(C)C (single isomer, unassigned)	–
–	–	6 µM	CC(C)(C)NC(=O)C(=O)[C@@H]1CCCCCCCCCC[C@H](NC(=O)OC(C)(C)C)C(=O)N2CC3C([C@H]2C(=O)N1)C3(C)C (single isomer, unassigned)	Activity (Hepatitis C virus; Hepacivirus hominis): inactive
–	0.25 µM	0.003 µM	CN(C[C@@H](NC(=O)N[C@H]1CCCCCCCCC[C@@H](C(=O)C(N)=O)NC(=O)[C@@H]2C3C(CN2C1=O)C3(C)C)C(C)(C)C)S(C)(=O)=O (single isomer, unassigned)	–
–	0.18 µM	0.011 µM	CC1(C)C2CN3C(=O)[C@@H](NC(=O)N[C@H](C(=O)C4CC4)C4CCCCC4)CCCCCCCCC[C@@H](C(=O)C(N)=O)NC(=O)[C@@H]3C21 (single isomer, unassigned)	–
–	0.1 µM	0.011 µM	CC(C)[C@H](NC(=O)N[C@H]1CCCCCCCCC[C@@H](C(=O)C(N)=O)NC(=O)[C@@H]2C3C(CN2C1=O)C3(C)C)C(=O)C1CC1 (single isomer, unassigned)	–
–	0.9 µM	0.059 µM	CC(C)(C)OC(=O)N[C@H]1CCCCCCCCCC[C@@H](C(=O)C(N)=O)NC(=O)[C@@H]2C3C(CN2C1=O)C3(C)C (single isomer, unassigned)	–
–	0.35 µM	0.014 µM	CC(C)(C)NC(=O)N[C@H](C(=O)N1CC2C([C@H]1C(=O)NC(CC1CCC1)C(=O)C(N)=O)C2(C)C)C(C)(C)C (single isomer, unassigned) [BOCEPREVIR]	Ratio Ki [4]: 2200
